# ChEMBL document CHEMBL3352498, “Membrane active phenylalanine conjugated lipophilic norspermidine derivatives with selective antibacterial activity” (J Med Chem, 2014)
# The source made the active and inactive calls. No cut-off for these calls is given here.
# What was measured:
# Staphylococcus aureus [1] = test: Antimicrobial activity against Staphylococcus aureus MTCC 737 after 24 hrs by broth microdilution method; assay type: functional
# In short: (§1)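 Broth microdilution per CLSI: 6 h cultures (37 °C) diluted to ~10^5 CFU/mL; 2-fold serial dilutions in sterile water added to bacteria; 24 h at 37 °C; OD600 read. Triplicates, experiment done at least twice; mean OD vs concentration fitted sigmoidally, MIC taken where OD matched the no-bacteria control. E. coli grown in LB broth, S. aureus in yeast–dextrose broth.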
# Staphylococcus aureus [2] = test: Antimicrobial activity against methicillin-resistant Staphylococcus aureus ATCC 33591 after 24 hrs by broth microdilution method; assay type: functional
# In short: (§2)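 Broth microdilution per CLSI, 24 h at 37 °C. Inoculum is a 6 h 37 °C culture diluted to ~10^5 CFU/mL (yeast–dextrose broth for MRSA and K. pneumoniae). 50 μL of 2-fold dilutions in water plus 150 μL bacteria. Read by OD600, triplicates, run at least twice. MIC is taken from a sigmoidal fit as the point where OD equals the bacteria-free control.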
# Enterococcus faecium [3] = test: Antimicrobial activity against Enterococcus faecium ATCC 19634 after 24 hrs by broth microdilution method; assay type: functional
# Escherichia coli [4] = test: Antimicrobial activity against Escherichia coli MTCC 443 after 24 hrs by broth microdilution method; assay type: functional; in short: as §1
# Enterococcus faecium [5] = test: Antimicrobial activity against vancomycin-resistant Enterococcus faecium ATCC 51559 after 24 hrs by broth microdilution method; assay type: functional; in short: as §2
# Klebsiella pneumoniae = test: Antimicrobial activity against beta-lactam-resistant Klebsiella pneumoniae ATCC 700603 after 24 hrs by broth microdilution method; assay type: functional; in short: as §2
# [6] = Hemolytic activity in human erythrocytes after 1 hr by spectrophotometry; assay type: ADME, cell-based, Erythrocyte
# In short: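 Fresh heparinised human erythrocytes suspended to 5 vol % in PBS pH 7.4, mixed with serially diluted compound, 1 h at 37 °C; no-compound and 1 vol % Triton X-100 controls. Supernatant A540 after centrifugation gave % hemolysis; triplicates averaged, sigmoidal fit gave HC50.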
# [7] = Critical micelle concentration of the compound; assay type: ADME
# In short: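 Static light scattering at 90° (excitation and emission 400 nm) on compound dissolved at 500 μg/mL in yeast–dextrose broth at room temperature, measured over successive dilutions; cmc taken from the inflection point where intensity rises steeply then falls after a local maximum.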
# Staphylococcus aureus [8] = test: Ratio of MIC for Staphylococcus aureus MTCC 737 after 4 hrs in presence of 50% human serum to MIC for Staphylococcus aureus MTCC 737 after 4 hrs; assay type: functional
# In short: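 Compound mixed 1:1 with human serum (50% serum) and held at 37 °C; at 0, 2 and 4 h the mixture was serially 2-fold diluted in 0.9% saline. Activity against S. aureus then tested in triplicate by the standard broth microdilution MIC protocol.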
# Staphylococcus aureus [9] = test: Antimicrobial activity against Staphylococcus aureus MTCC 737 after 2 hrs by broth microdilution method in presence of 50% human plasma; assay type: functional, organism-based
# In short: (§3)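 Compound mixed 1:1 with fresh human plasma (50% plasma) and held at 37 °C; at 0, 2, 4, 6, 12 and 24 h aliquots were diluted 2-fold in 0.9% saline.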
# Staphylococcus aureus [10] = test: Antimicrobial activity against Staphylococcus aureus MTCC 737 after 4 hrs by broth microdilution method in presence of 50% human plasma; assay type: functional, organism-based; in short: as §3
# Staphylococcus aureus [11] = test: Antimicrobial activity against Staphylococcus aureus MTCC 737 at sub-MIC measured after 20 passages by broth microdilution method; assay type: functional, organism-based
# Escherichia coli [12] = test: Antimicrobial activity against Escherichia coli MTCC 443 at sub-MIC measured after 30 passages by broth microdilution method; assay type: functional, organism-based
# Staphylococcus aureus [13] = test: Antimicrobial activity against Staphylococcus aureus MTCC 737 assessed as increase in MIC measured after 20 passages by broth microdilution method relative to control; assay type: functional
# Escherichia coli [14] = test: Antimicrobial activity against Escherichia coli MTCC 443 assessed as increase in MIC measured after 30 passages by broth microdilution method relative to control; assay type: functional
# Staphylococcus aureus [15] = test: Antimicrobial activity against Staphylococcus aureus MTCC 737 assessed as membrane permeabilization at 12 times MIC by propidium iodide staining method; assay type: functional, organism-based
# Escherichia coli [16] = test: Antimicrobial activity against Escherichia coli MTCC 443 assessed as membrane permeabilization at 12 times MIC by propidium iodide staining method; assay type: functional, organism-based
# Staphylococcus aureus [17] = test: Antimicrobial activity against Staphylococcus aureus MTCC 737 assessed as membrane depolarization at 12 times MIC using DiSC3 by fluorescence spectroscopy; assay type: functional, organism-based
# In short: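 Mid-log S. aureus washed and resuspended in 5 mM HEPES, 5 mM glucose, 100 mM KCl (1:1:1); 2 μM DiSC3(5) added, 20 min preincubation.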
# Staphylococcus aureus [18] = test: Antimicrobial activity against Staphylococcus aureus MTCC 737 assessed as leakage of K+ at 12 times MIC using PBFI-AM by fluorescence spectroscopy; assay type: functional, organism-based
# Escherichia coli [19] = test: Antimicrobial activity against Escherichia coli MTCC 443 assessed as leakage of K+ at 12 times MIC using PBFI-AM by fluorescence spectroscopy; assay type: functional, organism-based
# Staphylococcus aureus [20] = test: Bactericidal activity against Staphylococcus aureus MTCC 737 assessed as log reduction in CFU/ml at 6 times MIC by time-kill assay relative to control; assay type: functional
# Staphylococcus aureus [21] = test: Bactericidal activity against Staphylococcus aureus MTCC 737 assessed as log reduction in CFU/ml at 6 times MIC at 15 mins by time-kill assay relative to control; assay type: functional
# [22] = Cytotoxicity against mouse RAW264.7 cells at 16 ug/ml after 1 hr by MTT assay; assay type: cell-based; conditions: raw264.7, 1 h
# In short: (§4)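 RAW 264.7 cells grown in DMEM with 10% FBS to ~70–80% confluency, exposed to serially diluted compound 1 h at 37 °C, 5% CO2; untreated and Triton X-100 controls. MTT (5 mg/mL) 4 h, formazan dissolved in DMSO, OD 570 nm; viability normalised to controls, triplicates, sigmoidal fit for 50% viability.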
# [23] = Cytotoxicity against mouse RAW264.7 cells after 1 hr by MTT assay; assay type: cell-based; conditions: raw264.7, 1 h; in short: as §4
# Staphylococcus aureus [24] = test: Ratio of MIC for Staphylococcus aureus MTCC 737 after 2 hrs in presence of 50% human plasma to MIC for Staphylococcus aureus MTCC 737 after 2 hrs; assay type: functional; in short: as §3
# Staphylococcus aureus [25] = test: Ratio of MIC for Staphylococcus aureus MTCC 737 after 4 hrs in presence of 50% human plasma to MIC for Staphylococcus aureus MTCC 737 after 4 hrs; assay type: functional; in short: as §3
Compound,"MIC (Staphylococcus aureus [1]; MTCC 737, 24 h)","MIC (Staphylococcus aureus [2]; ATCC 33591, 24 h)","MIC (Enterococcus faecium [3]; ATCC 19634, 24 h)","MIC (Escherichia coli [4]; MTCC 443, 24 h)","MIC (Enterococcus faecium [5]; ATCC 51559, 24 h)","MIC (Klebsiella pneumoniae; ATCC 700603, 24 h)",HC50 at 1 h [6],further results
CCCCCCCCCC(=O)N(CCCNC(=O)[C@@H](N)Cc1ccccc1)CCCNC(=O)[C@@H](N)Cc1ccccc1.O=C(O)C(F)(F)F.O=C(O)C(F)(F)F,15 µg/mL,20 µg/mL,29 µg/mL,19 µg/mL,14 µg/mL,57 µg/mL,187 µg/mL,CMC [7]: 156 µg/mL
CCCCCCCCCCCCCC(=O)N(CCCN)CCCN.O=C(O)C(F)(F)F.O=C(O)C(F)(F)F,18 µg/mL,15 µg/mL,27 µg/mL,28 µg/mL,23 µg/mL,47 µg/mL,72 µg/mL,–
N[C@@H](Cc1ccccc1)C(=O)NCCCN(CCCNC(=O)[C@@H](N)Cc1ccccc1)C(=O)[C@@H](N)Cc1ccccc1.O=C(O)C(F)(F)F.O=C(O)C(F)(F)F.O=C(O)C(F)(F)F,> 250 µg/mL,–,> 250 µg/mL,> 250 µg/mL,> 250 µg/mL,> 250 µg/mL,–,–
CCCCCCCCCCCC(=O)N(CCCNC(=O)[C@H](N)Cc1ccccc1)CCCNC(=O)[C@H](N)Cc1ccccc1.O=C(O)C(F)(F)F.O=C(O)C(F)(F)F,3.5 µg/mL,4.2 µg/mL,2.8 µg/mL,10 µg/mL,2.4 µg/mL,6.5 µg/mL,209 µg/mL,fold change (FC) (Staphylococcus aureus [8]): 2; Activity (Staphylococcus aureus [9]): Active; Activity (Staphylococcus aureus [10]): Active; Activity (Staphylococcus aureus [11]): Active; Activity (Escherichia coli [12]): Active; fold change (FC) (Staphylococcus aureus [13]): 800; fold change (FC) (Escherichia coli [14]): 250; Activity (Staphylococcus aureus [15]): Active; Activity (Escherichia coli [16]): Active; Activity (Staphylococcus aureus [17]): Active; Activity (Staphylococcus aureus [18]): Active; Activity (Escherichia coli [19]): Active; CMC [7]: 40 µg/mL; FC (Staphylococcus aureus [20]): 3; FC (Staphylococcus aureus [21]): 3; Activity [22]: Non-toxic; Activity [23]: Non-toxic
CCCCCCCCCCCCCCCCCC(=O)N(CCCN)CCCN.O=C(O)C(F)(F)F.O=C(O)C(F)(F)F,21 µg/mL,19 µg/mL,21 µg/mL,26 µg/mL,11 µg/mL,106 µg/mL,42 µg/mL,–
CN[C@H](CC(C)C)C(=O)N[C@H]1C(=O)N[C@@H](CC(N)=O)C(=O)N[C@H]2C(=O)N[C@H]3C(=O)N[C@H](C(=O)N[C@H](C(=O)O)c4cc(O)cc(O)c4-c4cc3ccc4O)[C@H](O)c3ccc(c(Cl)c3)Oc3cc2cc(c3O[C@@H]2O[C@H](CO)[C@@H](O)[C@H](O)[C@H]2O[C@H]2C[C@](C)(N)[C@H](O)[C@H](C)O2)Oc2ccc(cc2Cl)[C@H]1O [VANCOMYCIN],0.8 µg/mL,0.8 µg/mL,0.8 µg/mL,–,> 1000 µg/mL,–,–,–
N[C@@H](Cc1ccccc1)C(=O)NCCCN(CCCNC(=O)[C@@H](N)Cc1ccccc1)C(=O)Cc1cccc2ccccc12.O=C(O)C(F)(F)F.O=C(O)C(F)(F)F,> 250 µg/mL,–,> 250 µg/mL,> 250 µg/mL,> 250 µg/mL,> 250 µg/mL,–,–
CCCCCCCCCCCC(=O)N(CCCN)CCCN.O=C(O)C(F)(F)F.O=C(O)C(F)(F)F,45 µg/mL,53 µg/mL,62 µg/mL,108 µg/mL,57 µg/mL,163 µg/mL,107 µg/mL,–
CCCCCCCCCCCCCCCC(=O)N(CCCNC(=O)[C@@H](N)Cc1ccccc1)CCCNC(=O)[C@@H](N)Cc1ccccc1.O=C(O)C(F)(F)F.O=C(O)C(F)(F)F,9 µg/mL,4.6 µg/mL,7.6 µg/mL,227 µg/mL,2.7 µg/mL,62 µg/mL,74 µg/mL,–
CCCCCCCCCCCC(=O)N(CCCNC(=O)[C@@H](N)Cc1ccccc1)CCCNC(=O)[C@@H](N)Cc1ccccc1.O=C(O)C(F)(F)F.O=C(O)C(F)(F)F,3.6 µg/mL,3.3 µg/mL,4 µg/mL,10 µg/mL,2.3 µg/mL,8 µg/mL,171 µg/mL,Activity (Staphylococcus aureus [15]): Active; Activity (Escherichia coli [16]): Active; Activity (Staphylococcus aureus [17]): Active; Activity (Staphylococcus aureus [18]): Active; Activity (Escherichia coli [19]): Active; CMC [7]: 40 µg/mL; FC (Staphylococcus aureus [20]): 3; fold change (FC) (Staphylococcus aureus [24]): 2; fold change (FC) (Staphylococcus aureus [25]): 4
CCCCCCCCCCCCCC(=O)N(CCCNC(=O)[C@@H](N)Cc1ccccc1)CCCNC(=O)[C@@H](N)Cc1ccccc1.O=C(O)C(F)(F)F.O=C(O)C(F)(F)F,6 µg/mL,4.1 µg/mL,4.5 µg/mL,14 µg/mL,2.4 µg/mL,16 µg/mL,124 µg/mL,–
CCCCCCCCCCCCCCCC(=O)N(CCCN)CCCN.O=C(O)C(F)(F)F.O=C(O)C(F)(F)F,12 µg/mL,11 µg/mL,2.8 µg/mL,14 µg/mL,2.4 µg/mL,65 µg/mL,52 µg/mL,–
CCCCCCCCCC(=O)N(CCCN)CCCN.O=C(O)C(F)(F)F.O=C(O)C(F)(F)F,240 µg/mL,137 µg/mL,> 250 µg/mL,231 µg/mL,250 µg/mL,> 250 µg/mL,> 500 µg/mL,–
N[C@@H](Cc1ccccc1)C(=O)NCCCNCCCNC(=O)[C@@H](N)Cc1ccccc1.O=C(O)C(F)(F)F.O=C(O)C(F)(F)F.O=C(O)C(F)(F)F,> 250 µg/mL,–,> 250 µg/mL,> 250 µg/mL,> 250 µg/mL,> 250 µg/mL,–,–
COLISTIN,–,–,–,–,–,–,–,MIC (Staphylococcus aureus [1]): 25 µg/mL; MIC (Staphylococcus aureus [2]): 68 µg/mL; MIC (Enterococcus faecium [3]): > 250 µg/mL; MIC (Escherichia coli [4]): 0.5 µg/mL; MIC (Enterococcus faecium [5]): > 250 µg/mL; MIC (Klebsiella pneumoniae): 1.5 µg/mL
CCCCCCCCCCCCCCCCCC(=O)N(CCCNC(=O)[C@@H](N)Cc1ccccc1)CCCNC(=O)[C@@H](N)Cc1ccccc1.O=C(O)C(F)(F)F.O=C(O)C(F)(F)F,11 µg/mL,5.2 µg/mL,10 µg/mL,248 µg/mL,2.9 µg/mL,87 µg/mL,65 µg/mL,CMC [7]: 20 µg/mL
